Test results reported in ChEMBL document CHEMBL1129495, “Highly selective bradykinin agonists and antagonists with replacement of proline residues by N-methyl-D- and L-phenylalanine” (J Med Chem, 1996).
Square brackets hold non-standard residues; d marks the D form. Peptide text beside a SMILES is read from it.

What was measured:
[1] = Inhibitory activity against low binding affinity binding site of Bradykinin receptor in guinea pig ileum was reported.; assay type: tissue-based, Cavia porcellus
Method in brief: (§1)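 Fresh rat myometrial or guinea pig ileum membranes (0.3–0.5 mg protein) incubated 30 min at 4 °C with 0.05 nM [3H]BK and increasing peptide concentrations. Buffer: 25 mM TES pH 6.8, 1 µM captopril, 1 mM DTE, bacitracin, BSA. Samples filtered on PEI-treated GF/C and counted. High- and low-affinity IC50s from Tobler–Engel analysis; duplicates.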

[2] = Inhibitory activity against high binding affinity binding site of Bradykinin receptor in rat uterus membrane was reported.; assay type: cell membranes; method in brief: as §1
[3] = Inhibitory activity against low binding affinity binding site of Bradykinin receptor in rat uterus membrane was reported.; assay type: cell membranes; method in brief: as §1
Cavia porcellus [4] = organism: Cavia porcellus; experiment: (§2) Antagonistic activity was evaluated in Guinea pig ileum assay.; assay type: functional; set-up: scale not given: the % may be the effect or the level left
Method in brief: (§3)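 Guinea pig terminal ileum in Tyrode at 37 °C under 0.5 g tension, isotonic recording. Analog added 5 min before a cumulative BK dose–response curve (maximum at 0.3 µM BK). pA2 is the negative log of the antagonist concentration that reduces the effect of a double BK dose to that of a single dose. Means of 3–7 determinations.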

Cavia porcellus [5] = organism: Cavia porcellus; experiment: Antagonistic activity was evaluated in Guinea pig lung strip assay.; assay type: functional; set-up: scale not given: the % may be the effect or the level left
Method in brief: (§4)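 Lower-lobe lung strips (2–3 mm) from guinea pigs (400–600 g) in Krebs–Henseleit at 37 °C under 1 g load, with isometric tension recorded. After 1 h equilibration, peptide was given 5 min before an ED50 dose of BK. Cumulative BK curves covered 0.01–10 µM. pA2 by the van Rossum method.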

Rattus norvegicus [6] = organism: Rattus norvegicus; experiment: Agonistic activity was evaluated in Estrus Rat Uterus Assay; assay type: functional
Method in brief: (§5)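 Uteri from female Wistar rats (180–200 g) given diethylstilbestrol 100 µg/kg sc 16 h before use. Distal horns held in de Jalon solution at 28 °C under 0.5 g resting tension, with isotonic contractions recorded. BK was dosed every 4 min and left in the bath 45 s. Agonist activity by Schild 4-point method, expressed as percent of BK activity.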

[7] = Selectivity for rat uterus is expressed as the ratio RUT/GPI; assay type: functional
Method in brief: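 Ratio of agonist activity (percent of BK) in estrus rat uterus to that in guinea pig ileum, both from isotonic contraction assays using the Schild 4-point method.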

[8] = Inhibitory activity against high affinity binding site of Bradykinin receptor in guinea pig ileum was reported.; assay type: tissue-based; settings: Cavia porcellus; method in brief: as §1
[9] = Inhibitory activity against low affinity binding site of Bradykinin receptor in guinea pig ileum; assay type: tissue-based; settings: Cavia porcellus; method in brief: as §1
[10] = Inhibitory activity against high affinity binding site of Bradykinin receptor in rat uterus membrane was reported.; assay type: cell membranes; method in brief: as §1
[11] = Inhibitory activity against low affinity binding site of Bradykinin receptor in rat uterus membrane was reported.; assay type: cell membranes; method in brief: as §1
Cavia porcellus [12] = organism: Cavia porcellus; experiment: Antagonistic activity expressed as pA2 in Guinea pig lung strip assay.; assay type: functional; settings: read-out: pA2 (converted); method in brief: as §4
Cavia porcellus [13] = organism: Cavia porcellus; experiment: as §2; assay type: functional, organism-based; settings: read-out: pA2 (converted); method in brief: as §3
Cavia porcellus [14] = organism: Cavia porcellus; experiment: Agonistic activity against selectivity for smooth muscle contraction in guinea pig ileum.; assay type: functional, Muscle tissue
Method in brief: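 Isolated terminal ileum (1.5 cm) from guinea pigs fasted 16 h, in Tyrode at 37 °C. Isotonic contractions recorded under 0.5 g resting tension. Agonist activity measured by Schild 4-point method against BK doses of 1 and 2 nM, expressed as percent of BK activity.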

Rattus norvegicus [15] = organism: Rattus norvegicus; experiment: Agonistic activity against selectivity for smooth muscle contraction in rat uterus.; assay type: functional, Muscle tissue; method in brief: as §5
Rattus norvegicus [16] = organism: Rattus norvegicus; experiment: Compound was tested for agonist activity for contraction of rat uterus, the negative logarithm of ED50 (pD2) was estimated.
Cavia porcellus [17] = organism: Cavia porcellus; experiment: Compound was tested for agonist activity for contraction of guinea pig ileum; the negative logarithm of ED50 (pD2) was estimated.

## CN(C(=O)[C@H](CO)NC(=O)[C@H](Cc1cccs1)NC(=O)CNC(=O)[C@@H]1CC(O)CN1C(=O)[C@@H]1CCCN1C(=O)[C@@H](N)CCCN=C(N)N)[C@H](Cc1ccccc1)C(=O)N[C@@H](Cc1ccccc1)C(=O)N[C@@H](CCCN=C(N)N)C(=O)O (stereo partly drawn)
[1]
  IC50: 29 nM
[2]
  IC50: 0.49 nM
[3]
  IC50: 65 nM
Cavia porcellus [4]
  Activity: 0.02%
Cavia porcellus [5]
  Activity: 0.04%
Rattus norvegicus [6]
  Activity: 89%
[7]
  Ratio: 4000

## CN(C(=O)[C@@H](N)CCCN=C(N)N)[C@@H](Cc1ccccc1)C(=O)N1CCC[C@H]1C(=O)NCC(=O)N[C@@H](Cc1ccccc1)C(=O)N[C@@H](CO)C(=O)N1CCC[C@H]1C(=O)N[C@@H](Cc1ccccc1)C(=O)N[C@@H](CCCN=C(N)N)C(=O)O
[8]
  IC50: 1 nM
[9]
  IC50: 25 nM
[10]
  IC50: 3.5 nM
[11]
  IC50: 232 nM
Cavia porcellus [4]
  Activity: 4%
Cavia porcellus [5]
  Activity: 1.4%
Cavia porcellus [12]
  Kb: 2570 nM
Rattus norvegicus [6]
  Activity: 35%

## NC(N)=NCCC[C@H](NC(=O)[C@H](Cc1ccccc1)NC(=O)[C@@H](Cc1ccccc1)NC(=O)[C@H](CO)NC(=O)[C@H](Cc1ccccc1)NC(=O)CNC(=O)[C@@H]1CCCN1C(=O)[C@@H]1CCCN1C(=O)[C@@H](N)CCCN=C(N)N)C(=O)O (H-RPPGFS[dF]FR-OH)
[1]
  IC50: 14 nM
[2]
  IC50: 6.6 nM
[3]
  IC50: 3.5 nM
Cavia porcellus [5]
  Activity: 0.9%
Cavia porcellus [13]
  Kb: 2750 nM
Rattus norvegicus [6]
  Activity: 1.7%

## H-RPPGFSPFR-OH [BRADYKININ]
[8]
  IC50: 0.01 nM
[9]
  IC50: 1.75 nM
[10]
  IC50: 0.01 nM
[11]
  IC50: 1 nM
Cavia porcellus [14]
  Activity: 100%
Cavia porcellus [4]
  Activity: 100%
Cavia porcellus [5]
  Activity: 100%
Rattus norvegicus [15]
  Activity: 100%
Rattus norvegicus [6]
  Activity: 100%
[7]
  Ratio: 1
Rattus norvegicus [16]
  pD2: 7.9
Cavia porcellus [17]
  pD2: 7.4
